Bioassay records: PubChem, several laboratories
HIV Rev-RRE inh = inhibitors of HIV-1 Rev-RRE RNA interaction; actives 0.79% (n = 97,000); Rev peptide-RRE RNA binding, FRET; inhibition, % at 8 µM;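 active = inhibition above the screen-wide mean plus 3 SD, cut at about 35% in these data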;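 also: 0% = median DMSO wells and 100% = median Neomycin B control wells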
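Assay system: labelled RRE RNA duplex and labelled Rev peptide / Medium: HEPES pH 7.5 salt buffer with EDTA / Reagent: labelled Rev peptide / Schedule: 5 + 15 min at 25 °C / Signal: FRET, excitation 480 nm, emission 540 nm donor and 671 nm acceptor / Benchmarks: DMSO and neomycin B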
EphB4 ephrin blk = antagonists of human EphB4-ephrin-B2 interaction; P54760; EphB4 LBD / TNYL-RAW-Alexa532 peptide, fluorescence polarization; inhibition, % at 7 µM; actives 0.15% (n = 97,000); AID 720;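 active = inhibition above the screen-wide mean inhibition plus 3 SD, cut at about 15% in these data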;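 also: 0% = DMSO wells and 100% = excess unlabeled TNYL-RAW peptide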
hDAT+cocaine = modulates human dopamine transporter uptake under cocaine. Q01959. LLC-PK1 hDAT cells, [14C]-dopamine uptake with cocaine IC80; actives deviate in either direction. B-score at 10 µM. actives 1.3% (n = 110,000);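 active = Z score or B-score, a plate-position-corrected score, falls beyond the plate's 99.7% confidence bounds, in either direction; inactive = both scores lie inside the 99.7% bounds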;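 also: scored against the spread of the other compound wells on the same plate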
Cav32 inh = inhibitors of human Cav3.2 T-type calcium channel; O95180; Cav3.2-expressing cells, Fluo-4 calcium fluorescence FDSS; active compounds read low; B-score at 10 µM; actives 4% (n = 100,000);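 active = single-dose well whose peak fluorescence ratio is a statistical outlier from its plate by either plate-standardised score or position-corrected B-score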
* marks the source's active call; other numbers are inactive results; [ ] = remark or other dose. A selection: hits, their analogues and other compounds. The true share with any hit is near 5.4%.

How did CC(NC(=O)CSc1ncccn1)c1ccccc1 (stereo unspecified) do in these assays?
HIV Rev-RRE inh: 4.0; EphB4 ephrin blk: 2.6; hDAT+cocaine: -0.394; Cav32 inh: 0.924

What do the screens show for `O=C(NCCc1ccccc1)c1cc2sccc2n1Cc1ccccc1`?
HIV Rev-RRE inh: 6.2; EphB4 ephrin blk: 7.6; hDAT+cocaine: -0.0623; Cav32 inh: -0.873

Results for O=C(c1ccc(S(=O)(=O)N2CCCCC2)cc1)c1nnc(-c2ccc(Cl)cc2)o1 ?
HIV Rev-RRE inh: 9.2; EphB4 ephrin blk: 4.1; hDAT+cocaine: -0.707; Cav32 inh: 0.77

Results for CCOc1ccc(OCC)c(-c2c(=O)n(OCc3ccc(C(C)(C)C)cc3)c3ccccc3[n+]2[O-])c1 ?
HIV Rev-RRE inh: -6.6; EphB4 ephrin blk: -5.9; hDAT+cocaine: -0.313; Cav32 inh: -3.65

Results for CC1=C(C(=O)OCC(C)C)C(c2cccc(F)c2)N2C(=O)C(C)SC2=N1 (stereo unspecified) ?
HIV Rev-RRE inh: 2.2; EphB4 ephrin blk: -2.4; hDAT+cocaine: 2.08; Cav32 inh: -6.14*

What do the screens show for `CNC(=S)N1N=C(c2ccc(C)cc2)CC1c1ccc(OC)cc1` (stereo unspecified)?
HIV Rev-RRE inh: -0.8; EphB4 ephrin blk: 1.2; hDAT+cocaine: 0.63; Cav32 inh: -4.08*

Results for Cc1ccc(C)c(NC(=O)c2nc(-c3ccccc3)n(-c3ccccc3)n2)c1 ?
HIV Rev-RRE inh: 2.7; EphB4 ephrin blk: -8.3; hDAT+cocaine: 0.109; Cav32 inh: -5.83*

How did CCOC(=O)C1=C(C)N=C2SC(C)C(=O)N2C1c1cccc(F)c1 (stereo unspecified) do in these assays?
HIV Rev-RRE inh: 10.7; EphB4 ephrin blk: 1.3; hDAT+cocaine: -0.829; Cav32 inh: -6.49*

How did CC(C)Cn1[nH]c2c3c(ccc2c1=O)C(=O)c1ccccc1C3=O do in these assays?
HIV Rev-RRE inh: 10.1; EphB4 ephrin blk: 1.5; hDAT+cocaine: 1.13; Cav32 inh: 2.24

How did CN(CC(=O)Nc1ccc(C#N)cc1)Cc1ccc(Cl)cc1Cl do in these assays?
HIV Rev-RRE inh: 16.1; EphB4 ephrin blk: 2.3; hDAT+cocaine: 0.27; Cav32 inh: -4.2*

What do the screens show for `CC(C)(C)C(=O)Nc1cccc(-c2nnc(-c3cccc(NC(=O)C(C)(C)C)c3)o2)c1`?
HIV Rev-RRE inh: 3.6; EphB4 ephrin blk: 3.9; hDAT+cocaine: 0.558; Cav32 inh: -0.821

What do the screens show for `Cc1csc(NC(=O)c2nc(-c3ccccc3)n(-c3ccccc3)n2)n1`?
hDAT+cocaine: 1.58; Cav32 inh: -2.43

Results for CCOC(=O)N1CCN(S(=O)(=O)c2cc(Cl)c(OC)cc2Cl)CC1 ?
HIV Rev-RRE inh: 9.2; EphB4 ephrin blk: 2.8; hDAT+cocaine: 1.65*; Cav32 inh: 0.352

Results for COc1ccc(-c2nc(CSCC(=O)N3CCc4ccccc4C3)c(C)o2)cc1OC ?
hDAT+cocaine: 1.91*; Cav32 inh: -0.486

Results for CC(C)(C)C(=O)Nc1ccnc(-c2cccnc2)n1 ?
HIV Rev-RRE inh: 1.7; EphB4 ephrin blk: 4.4; hDAT+cocaine: 0.98; Cav32 inh: 1.16

How did O=c1ccc2cc3c([nH]c4ccc(Br)cc43)oc-2c1O do in these assays?
HIV Rev-RRE inh: 36.7*; EphB4 ephrin blk: 11.2; hDAT+cocaine: 0.853; Cav32 inh: -0.863

How did O=C(c1ccccc1C(=O)N1CCN(c2ccccc2F)CC1)N1CCN(c2ccccc2F)CC1 do in these assays?
hDAT+cocaine: -0.166; Cav32 inh: -3.86*

What do the screens show for `Cc1ccccc1C1C(C#N)=C2N=C(N)c3c(sc4c3CCCCC4)N2C2=C1C(=O)CCC2` (stereo unspecified)?
HIV Rev-RRE inh: 66.3*; EphB4 ephrin blk: -6.0; hDAT+cocaine: 2.09; Cav32 inh: 0.0352

How did Cc1ccc(C(C(=O)NC(C)(C)C)N(Cc2ccco2)C(=O)CCC(=O)Nc2nccs2)cc1 (stereo unspecified) do in these assays?
HIV Rev-RRE inh: 4.0; EphB4 ephrin blk: 3.8

Results for COc1ccc(S(=O)(=O)N2CCc3ccccc32)cc1C(=O)OCc1nnc(-c2ccccc2)o1 ?
HIV Rev-RRE inh: -0.5; EphB4 ephrin blk: -3.9; hDAT+cocaine: 0.569; Cav32 inh: -3.1

Results for COc1ccccc1NC(=O)CN1CCN(CC(=O)Nc2ccc(Cl)c(C(F)(F)F)c2)CC1 ?
HIV Rev-RRE inh: -0.1; EphB4 ephrin blk: -1.1; hDAT+cocaine: 0.947; Cav32 inh: -10.9*

Results for Cc1nc2ncnn2c(N2CCN(C(c3ccccc3)c3ccccc3)CC2)c1C ?
HIV Rev-RRE inh: 6.7; EphB4 ephrin blk: 0.9; hDAT+cocaine: 3.15*; Cav32 inh: -4.26

Results for CC(=O)NC1(c2ccc(F)cc2)CCN(C(=O)Nc2ccc(F)cc2F)CC1 ?
HIV Rev-RRE inh: 6.3; EphB4 ephrin blk: -1.6; hDAT+cocaine: -0.265; Cav32 inh: 0.578

How did COc1ccc(C(=O)N2CCN(c3nc4cc(C)ccc4cc3C#N)CC2)c(OC)c1 do in these assays?
HIV Rev-RRE inh: 6.7; EphB4 ephrin blk: 1.8; hDAT+cocaine: 0.802; Cav32 inh: -0.54

What do the screens show for `CCSc1nc2c(sc3ccccc32)c(=O)n1C(C)C`?
HIV Rev-RRE inh: 7.4; EphB4 ephrin blk: 1.6; hDAT+cocaine: -0.79; Cav32 inh: -2.91

How did O=C(CSc1nc2nc(-c3cccs3)cc(C(F)(F)F)c2c(=O)[nH]1)NCc1ccco1 do in these assays?
HIV Rev-RRE inh: 6.2; EphB4 ephrin blk: -8.2; hDAT+cocaine: 0.567; Cav32 inh: -3.97*

How did O=C(CCSc1nnc2scc(-c3ccccc3)n12)Nc1nc(-c2ccccc2)ns1 do in these assays?
HIV Rev-RRE inh: 6.1; EphB4 ephrin blk: 4.2; hDAT+cocaine: -0.754; Cav32 inh: -4.65*

Results for CCOC(=O)C1=NN(C(=O)c2ccc(C)cc2)C(O)(c2ccc(Cl)cc2)C1 (stereo unspecified) ?
HIV Rev-RRE inh: 10.3; EphB4 ephrin blk: 8.9; hDAT+cocaine: 1.44; Cav32 inh: -6.26*

What do the screens show for `Cn1ncc(C#N)c1/N=C/N(Cc1ccccc1)Cc1ccccc1`?
HIV Rev-RRE inh: 14.3; EphB4 ephrin blk: -7.6; hDAT+cocaine: 1.18; Cav32 inh: -8.42*

Results for CN1CCN(C(=S)c2ccc(OCC(=O)Nc3cccc(C(F)(F)F)c3)cc2)CC1 ?
HIV Rev-RRE inh: -5.2; EphB4 ephrin blk: -0.7; hDAT+cocaine: 0.715; Cav32 inh: -0.893

How did COC(=O)[C@H](Cc1ccccc1)NC(=O)NCc1cccs1 do in these assays?
HIV Rev-RRE inh: 3.2; EphB4 ephrin blk: -2.6; hDAT+cocaine: -0.0278; Cav32 inh: 0.4

Results for O=C(CSCc1ccccc1)Nc1nccs1 ?
HIV Rev-RRE inh: 5.5; EphB4 ephrin blk: 6.3; hDAT+cocaine: -0.499; Cav32 inh: 0.1

How did COc1ccc(-c2noc(CCC(=O)Nc3cccc(C)c3)n2)cc1 do in these assays?
HIV Rev-RRE inh: 5.1; EphB4 ephrin blk: 1.2; hDAT+cocaine: 0.333; Cav32 inh: -0.331

How did C=CCn1c(C)cc(C(=O)CN2C(=O)NC3(CCCc4ccccc43)C2=O)c1C (stereo unspecified) do in these assays?
HIV Rev-RRE inh: 4.5; EphB4 ephrin blk: 3.1; hDAT+cocaine: -1.89; Cav32 inh: -0.824
